Experiments:
[1] = target: xanthine oxidase (Bos taurus, UniProt P80457); test: Xanthine Oxidase assay; format: biochemical; details: 100 μM compound, hypoxanthine, Amplex Red/peroxidase
Summary of the method: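 Compound (100 μM) with xanthine oxidase, 100 μM Amplex Red, 0.4 U/mL horseradish peroxidase and 0.2 mM hypoxanthine. 15 min at 37 °C; H2O2-derived resorufin read by fluorescence, ex 530/em 590 nm.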

[2] = target: T1, bacterial NOX5 (Cylindrospermum stagnale, UniProt K9WT99); test: Initial evaluation on NOX5 membrane preparations; format: biochemical; details: for inhibition of NOX5 (in words): 100 μM compound, membranes
T1 sequence (K9WT99 1-693): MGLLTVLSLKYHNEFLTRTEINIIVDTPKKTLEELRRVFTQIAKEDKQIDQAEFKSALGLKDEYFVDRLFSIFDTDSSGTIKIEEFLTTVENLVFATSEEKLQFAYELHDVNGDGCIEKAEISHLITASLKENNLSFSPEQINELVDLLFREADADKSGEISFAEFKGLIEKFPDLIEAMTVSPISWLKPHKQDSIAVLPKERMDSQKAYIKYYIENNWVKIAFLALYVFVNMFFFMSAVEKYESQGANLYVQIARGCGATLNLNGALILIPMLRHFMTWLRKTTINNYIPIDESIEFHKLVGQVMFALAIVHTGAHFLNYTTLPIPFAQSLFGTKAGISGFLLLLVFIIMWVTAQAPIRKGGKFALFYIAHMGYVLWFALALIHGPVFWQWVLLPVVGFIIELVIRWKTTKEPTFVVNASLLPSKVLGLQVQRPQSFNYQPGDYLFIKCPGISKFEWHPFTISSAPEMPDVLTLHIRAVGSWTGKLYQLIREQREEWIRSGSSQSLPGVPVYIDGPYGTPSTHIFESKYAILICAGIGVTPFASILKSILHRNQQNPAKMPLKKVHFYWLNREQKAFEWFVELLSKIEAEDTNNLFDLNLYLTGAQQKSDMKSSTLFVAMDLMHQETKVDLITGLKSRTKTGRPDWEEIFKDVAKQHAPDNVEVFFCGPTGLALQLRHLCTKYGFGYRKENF

[3] = target: T1, bacterial NOX5; test: MCLA assay on NOX5 membranes; format: biochemical; details: 100 μM compound, MCLA assay
Summary of the method: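 E. coli membranes carrying FLAG-(His)8-SUMO-tagged C. stagnale NOX5, 12 μg, in PBS with 1 mM CaCl2, 0.5 μM FAD and 1 μM MCLA. Compound (100 μM single point, or concentration series) 10 min at 25 °C. Started with 200 μM NADPH; chemiluminescence read. Membranes lacking NOX5 set noise level. IC50 by sigmoidal fit, % of untreated control.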

[4] = MCLA auto-oxidation assay; details: 100 μM compound
[5] = Amplex Red/peroxidase assay in the absence of a NOX enzyme; details: 100 μM compound, no NOX enzyme, NADPH present
Summary of the method: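 Compound (100 μM) added to the Amplex Red/horseradish peroxidase H2O2 read-out with NADPH present but no NOX membranes, to probe reagent interference. Resorufin fluorescence read on a plate reader.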

[6] = target: T2, human NOX2 (Homo sapiens, UniProt P04839); test: MCLA assay on NOX2 membranes; format: biochemical; details: 100 μM compound
T2 sequence (P04839 2-570 limits assumed): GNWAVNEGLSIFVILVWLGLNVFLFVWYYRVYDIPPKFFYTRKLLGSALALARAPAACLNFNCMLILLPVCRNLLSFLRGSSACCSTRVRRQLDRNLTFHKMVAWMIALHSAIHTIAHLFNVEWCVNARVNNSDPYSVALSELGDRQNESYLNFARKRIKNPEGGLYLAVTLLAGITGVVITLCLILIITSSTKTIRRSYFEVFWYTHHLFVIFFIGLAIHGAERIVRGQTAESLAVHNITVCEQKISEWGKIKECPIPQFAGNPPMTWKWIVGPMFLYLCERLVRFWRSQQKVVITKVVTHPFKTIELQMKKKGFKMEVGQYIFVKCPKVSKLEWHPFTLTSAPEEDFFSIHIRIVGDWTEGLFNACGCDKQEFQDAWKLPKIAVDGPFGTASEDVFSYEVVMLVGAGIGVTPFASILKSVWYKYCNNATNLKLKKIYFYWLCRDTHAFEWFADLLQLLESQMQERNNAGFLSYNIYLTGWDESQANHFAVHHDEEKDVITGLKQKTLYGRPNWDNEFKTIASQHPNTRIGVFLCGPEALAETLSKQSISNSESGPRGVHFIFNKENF
T2 sequence (P13498 2-195 partner limits assumed): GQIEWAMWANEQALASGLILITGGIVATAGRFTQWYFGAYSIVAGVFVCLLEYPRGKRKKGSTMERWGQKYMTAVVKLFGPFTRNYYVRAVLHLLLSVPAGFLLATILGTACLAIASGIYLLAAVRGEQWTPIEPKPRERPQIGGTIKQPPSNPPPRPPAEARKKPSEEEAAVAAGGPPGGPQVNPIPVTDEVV

[7] = target: T3, human NOX4 (Homo sapiens, UniProt Q9NPH5); test: Initial evaluation on NOX4 membrane preparations; format: biochemical; details: for inhibition of NOX4 (in words): 100 μM compound, membranes
T3 sequence (Q9NPH5 1-578): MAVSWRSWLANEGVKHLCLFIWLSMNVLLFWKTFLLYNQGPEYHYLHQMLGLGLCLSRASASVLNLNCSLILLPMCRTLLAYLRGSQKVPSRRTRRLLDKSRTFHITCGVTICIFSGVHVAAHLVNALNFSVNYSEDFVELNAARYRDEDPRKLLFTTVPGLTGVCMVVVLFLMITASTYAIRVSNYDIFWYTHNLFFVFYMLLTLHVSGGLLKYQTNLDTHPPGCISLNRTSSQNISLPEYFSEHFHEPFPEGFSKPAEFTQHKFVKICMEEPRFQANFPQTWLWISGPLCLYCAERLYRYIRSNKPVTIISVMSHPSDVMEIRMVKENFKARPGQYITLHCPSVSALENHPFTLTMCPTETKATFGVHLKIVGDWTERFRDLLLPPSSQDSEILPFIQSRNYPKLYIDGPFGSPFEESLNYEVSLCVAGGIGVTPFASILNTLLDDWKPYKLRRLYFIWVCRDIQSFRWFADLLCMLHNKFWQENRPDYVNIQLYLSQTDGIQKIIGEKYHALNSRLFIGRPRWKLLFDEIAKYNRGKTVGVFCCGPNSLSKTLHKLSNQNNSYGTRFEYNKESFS
T3 sequence (P13498 2-195 partner limits assumed): T2 sequence (P13498 2-195 partner limits assumed)
Summary of the method: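 NOX4-p22 membranes from transfected HEK293 EBNA-1 cells, compound 100 μM, 10 min preincubation at 4 °C in PBS. Amplex Red: 100 μg membranes, 12.5 μM Amplex Red, 0.02 U/ml HRP, 40 μM FAD, started with 40 μM NADPH, ex 572/em 583 nm. CBA: 50 μg membranes, 20 μM FAD, then 200 μM coumarin boronic acid and 50 μM NADPH, ex 320/em 430 nm.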

[8] = target: T2, human NOX2; test: Initial evaluation on NOX2 membrane preparations; format: biochemical; details: for inhibition of NOX2 (in words): 100 μM compound, membranes
[9] = system: wild-type NOX5 dehydrogenase domain; test: Thermal shift analysis on purified NOX5 dehydrogenase domain; format: binding, Cylindrospermum stagnale; details: inflection temperature Ti, 35–95 °C
Summary of the method: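 Wild-type purified NOX5 dehydrogenase domain, with or without ligand, heated from 35 °C to 95 °C over 3 min on a Tycho system; inflection temperature (Ti) determined.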

[10] = NADH-PMS superoxide-scavenging assay; details: 100 μM compound, PMS-NADH/nitroblue tetrazolium
Summary of the method: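 Non-enzymatic superoxide generation in 16 mM Tris-HCl pH 8.0 with 80 μM nitroblue tetrazolium and 70 μM NADH plus compound (100 μM). Started with 5 μM phenazine methosulfate; 5 min at 25 °C; A560. SOD as positive control; lower absorbance than the negative control scored as scavenging.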

[11] = system: NOXs; test: Initial evaluation of NOX inhibitors, isoform not specified; format: biochemical; details: 100 μM compound
[12] = target: T4, wild-type dehydrogenase domain of NOX5 (Cylindrospermum stagnale, UniProt K9WT99); test: Microscale thermophoresis binding assay on purified NOX5 dehydrogenase domain
T4 sequence (K9WT99 413-693): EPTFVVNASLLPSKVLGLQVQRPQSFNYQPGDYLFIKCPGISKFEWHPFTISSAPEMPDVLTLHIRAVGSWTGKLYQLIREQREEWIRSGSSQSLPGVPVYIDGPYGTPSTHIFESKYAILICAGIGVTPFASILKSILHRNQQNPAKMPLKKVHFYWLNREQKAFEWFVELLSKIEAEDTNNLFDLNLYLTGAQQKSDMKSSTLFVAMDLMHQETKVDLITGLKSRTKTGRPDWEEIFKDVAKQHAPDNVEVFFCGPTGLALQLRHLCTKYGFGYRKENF
Summary of the method: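 Microscale thermophoresis with fluorescently labelled wild-type NOX5 dehydrogenase domain (~200 nM). Ligand given as 16 serial dilutions up to 6.4 mM in 50 mM Hepes, 240 mM NaCl, 0.5% glycerol, 250 μM FAD, 0.1% pluronic acid, pH 7.5. Incubated 10 min at 25 °C; recorded at 25 °C, red channel. Kd from binding isotherms, triplicate, standard deviation.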

[13] = target: T5, wild-type dehydrogenase domain of bacterial NOX5 (Cylindrospermum stagnale, UniProt K9WT99); test: NADPH-depletion assay on purified wild-type NOX5 dehydrogenase domain; format: biochemical
T5 sequence (K9WT99 413-693): T4 sequence (K9WT99 413-693)

Sequence of xanthine oxidase (P80457 whole entry): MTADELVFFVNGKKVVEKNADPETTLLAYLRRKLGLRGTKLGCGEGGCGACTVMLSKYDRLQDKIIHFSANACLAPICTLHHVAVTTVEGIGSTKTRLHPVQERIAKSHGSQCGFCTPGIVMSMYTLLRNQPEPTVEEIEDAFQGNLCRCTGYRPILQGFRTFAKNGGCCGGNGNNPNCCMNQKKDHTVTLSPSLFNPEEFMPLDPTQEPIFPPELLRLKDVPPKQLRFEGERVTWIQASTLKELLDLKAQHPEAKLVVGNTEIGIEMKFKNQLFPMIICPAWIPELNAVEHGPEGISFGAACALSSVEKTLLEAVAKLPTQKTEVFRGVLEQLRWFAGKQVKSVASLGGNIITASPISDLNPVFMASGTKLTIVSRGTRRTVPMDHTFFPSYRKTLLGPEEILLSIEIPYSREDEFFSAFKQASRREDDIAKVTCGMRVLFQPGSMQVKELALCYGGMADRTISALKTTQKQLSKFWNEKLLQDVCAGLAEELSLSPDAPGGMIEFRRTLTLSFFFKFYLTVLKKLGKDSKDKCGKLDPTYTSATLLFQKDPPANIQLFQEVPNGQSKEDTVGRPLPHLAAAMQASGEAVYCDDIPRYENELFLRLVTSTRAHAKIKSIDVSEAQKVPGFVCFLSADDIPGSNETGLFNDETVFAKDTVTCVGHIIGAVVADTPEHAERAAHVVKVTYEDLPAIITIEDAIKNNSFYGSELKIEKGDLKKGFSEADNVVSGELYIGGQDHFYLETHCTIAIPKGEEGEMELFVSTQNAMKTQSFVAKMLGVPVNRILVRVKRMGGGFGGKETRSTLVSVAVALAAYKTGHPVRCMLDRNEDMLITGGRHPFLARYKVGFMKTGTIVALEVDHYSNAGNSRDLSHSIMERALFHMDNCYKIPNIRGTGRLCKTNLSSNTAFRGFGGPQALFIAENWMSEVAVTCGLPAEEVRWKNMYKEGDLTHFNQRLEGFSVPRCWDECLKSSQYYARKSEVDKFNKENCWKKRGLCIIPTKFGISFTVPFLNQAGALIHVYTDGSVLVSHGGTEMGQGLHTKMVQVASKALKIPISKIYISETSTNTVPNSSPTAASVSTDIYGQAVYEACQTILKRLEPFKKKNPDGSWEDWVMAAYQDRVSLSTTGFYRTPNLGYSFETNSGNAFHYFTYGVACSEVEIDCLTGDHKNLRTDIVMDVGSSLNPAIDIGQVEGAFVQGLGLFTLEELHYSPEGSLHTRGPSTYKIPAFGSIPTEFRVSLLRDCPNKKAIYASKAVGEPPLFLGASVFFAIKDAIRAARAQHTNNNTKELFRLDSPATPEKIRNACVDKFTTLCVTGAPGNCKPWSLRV

| SMILES | inhibition of the hydrogen peroxide-producing activity of xanthine oxidase [1] | interference with MCLA auto-oxidation [4] | inhibition of NOX4 (in words) [7] | inhibition of NOX5 (in words) [2] | superoxide scavenging [10] | other results |
| --- | --- | --- | --- | --- | --- | --- |
| CC1=NN(c2ccccc2)CC1 [3-methyl-1-phenyl-2-pyrazoline] | powerful inhibitions | – | – | – | – | – |
| CC(C)c1c(C(=O)Nc2ccccc2)c(-c2ccccc2)c(-c2ccc(F)cc2)n1CC[C@@H](O)C[C@@H](O)CC(=O)O [Atorvastatin] | – | – | – | – | – | inhibition at 100 µM ([2]; read-out: inhibition of NOX5): ~50% |
| CN(C)c1cccc(-c2c3c(=O)n(-c4ccccc4Cl)[nH]c3cc(=O)n2C)c1 [GKT137831] | powerful inhibitions | substantial interference | strong NOX4 inhibitors | – | – | inhibition of NOX5 with the MCLA-based protocol (in words) [3]: moderately active; interference on the Amplex Red/peroxidase assay [5]: substantial interference; inhibition of NOX2 with MCLA (in words) [6]: moderately active |
| CC1=C(O)C(=O)C=C2C1=CC=C1[C@@]2(C)CC[C@@]2(C)[C@@H]3C[C@](C)(C(=O)O)CC[C@]3(C)CC[C@]12C [celastrol] | powerful inhibitions | interfered with the MCLA auto-oxidation | full | full | – | inhibition of NOX2 (in words) [8]: full; stabilising effect in thermal shift analysis [9]: lack of any stabilising effect |
| O=c1c2ccccc2[se]n1-c1ccccc1 [ebselen] | powerful inhibitions | substantial interference | full | full | – | interference on the Amplex Red/peroxidase assay [5]: substantial interference; inhibition of NOX2 (in words) [8]: full; stabilising effect in thermal shift analysis [9]: lack of any stabilising effect |
| OCCN1CCN(CCCN2c3ccccc3Sc3ccc(C(F)(F)F)cc32)CC1 [fluphenazine] | powerful inhibitions | – | – | – | mild scavenging activities | – |
| C1CCC(C(CC2CCCCN2)C2CCCCC2)CC1 (stereo not shown) [perhexiline] | – | interfered with the MCLA auto-oxidation | – | not against NOX5 | – | inhibition at 100 µM ([8]; read-out: inhibition of NOX2): 40 to 70%; inhibition at 100 µM ([7]; read-out: inhibition of NOX4): 40 to 70% |
| OCCN1CCN(CCCN2c3ccccc3Sc3ccc(Cl)cc32)CC1 [perphenazine] | powerful inhibitions | – | – | – | mild scavenging activities | – |
| O=c1[nH]c2ccccc2c2ccccc12 [phenanthridinone, 6(5H)-phenanthridinone] | – | – | – | – | mild scavenging activities | pattern of NOX inhibition (in words) [11]: assay-dependent inhibitory activities |
| CC1=CC(=O)c2c(O)cccc2C1=O [plumbagin] | – | – | – | – | – | pattern of NOX inhibition (in words) [11]: assay-dependent inhibitory activities |
| CN(C)CCCN1c2ccccc2Sc2ccccc21 [promazine] | powerful inhibitions | – | – | – | – | – |
| Cc1ccc(C(=O)Nc2ccc(S(=O)(=O)O)c3cc(S(=O)(=O)O)cc(S(=O)(=O)O)c23)cc1NC(=O)c1cccc(NC(=O)Nc2cccc(C(=O)Nc3cc(C(=O)Nc4ccc(S(=O)(=O)O)c5cc(S(=O)(=O)O)cc(S(=O)(=O)O)c45)ccc3C)c2)c1 [suramin] | – | – | full | full | strong superoxide scavenger | Kd [12]: 52.2 ± 1.1 µM; inhibition of NOX2 (in words) [8]: full; Ki [13]: 390 ± 50 nM; stabilising effect in thermal shift analysis [9]: lack of any stabilising effect |
